# Results taken from ChEMBL document CHEMBL5303300, “EUbOPEN Chemogenomics Library - Multiplex” (2023).
# “And” between values parts separate entries of the source, which are not always exact repeats. Equal entries are not always repeated.
# Key:
# Format in all cases: toxicity, cell-based
# Fibroblast = test: Multiplex assay against human fibroblast; conditions: number of replicates 2
# Outline: (§1)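 At seeding, live cells were stained with Hoechst33342, BioTracker Green Microtubule Cytoskeleton Dye, MitoTracker Red and Annexin V Alexa Fluor 680. After compound addition they were imaged on a CQ1 microscope at 37°C and 5% CO2, and CellPathfinder machine-learning gating sorted them into Hoechst high-intensity objects or normal cells, with normal cells further split into healthy, pyknosed or fragmented nuclei and pyknosed cells into mitotic or apoptotic. Tubulin, mitochondrial-mass and membrane-permeability phenotypes are given as per cents of cells with healthy nuclei.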
# HEK-293T = test: Multiplex assay against HEK293T; conditions: human, number of replicates 2; outline: as §1
# U2OS = test: Multiplex assay against U2OS; conditions: human, number of replicates 2; outline: as §1
# [1] = 12 h, 1 µM, compound concentration 1 uM
# [2] = 12 h, 10 µM, compound concentration 10 uM
# [3] = 24 h, 1 µM, compound concentration 1 uM
# [4] = 24 h, 10 µM, compound concentration 10 uM
# [5] = 48 h, 1 µM, compound concentration 1 uM
# [6] = 48 h, 10 µM, compound concentration 10 uM
structure (smiles),measurement,setting,value
Br.Oc1cc2c(cc1O)C(c1ccccc1)CNCC2 (stereo not drawn),Population Apoptotic (%),Fibroblast; [1],86% and 44%
same,Population Fragmented Nuclei (%),Fibroblast; [1],18% and 16%
same,Population Healthy Nuclei (%),Fibroblast; [1],73%
same,Population Hoechst High Intensity Objects (%),Fibroblast; [1],0%
same,Population Membrane Permeable-Phenotype (%),Fibroblast; [1],5% and 4%
same,Population Mitochondria Different-Phenotype (%),Fibroblast; [1],0% and 1%
same,Population Normal (%),Fibroblast; [1],100% and 99%
same,Population Pyknosed Nuclei (%),Fibroblast; [1],8% and 10%
same,Population Tubulin-Different-Phenotype (%),Fibroblast; [1],7% and 6%
same,Total Cell Count,Fibroblast; [1],185 and 180
same,Population Apoptotic (%),Fibroblast; [2],76% and 66%
same,Population Fragmented Nuclei (%),Fibroblast; [2],13% and 12%
same,Population Healthy Nuclei (%),Fibroblast; [2],76% and 79%
same,Population Hoechst High Intensity Objects (%),Fibroblast; [2],0%
same,Population Membrane Permeable-Phenotype (%),Fibroblast; [2],2%
same,Population Mitochondria Different-Phenotype (%),Fibroblast; [2],0% and 4%
same,Population Mitotic Cells (%),Fibroblast; [2],23% and 33%
same,Population Normal (%),Fibroblast; [2],100%
same,Population Pyknosed Nuclei (%),Fibroblast; [2],9% and 8%
same,Population Tubulin-Different-Phenotype (%),Fibroblast; [2],15% and 11%
same,Total Cell Count,Fibroblast; [2],132 and 172
same,Population Apoptotic (%),Fibroblast; [3],31% and 66%
same,Population Fragmented Nuclei (%),Fibroblast; [3],18% and 16%
same,Population Healthy Nuclei (%),Fibroblast; [3],69% and 76%
same,Population Hoechst High Intensity Objects (%),Fibroblast; [3],0%
same,Population Membrane Permeable-Phenotype (%),Fibroblast; [3],6% and 4%
same,Population Mitochondria Different-Phenotype (%),Fibroblast; [3],0%
same,Population Mitotic Cells (%),Fibroblast; [3],68% and 33%
same,Population Normal (%),Fibroblast; [3],100%
same,Population Pyknosed Nuclei (%),Fibroblast; [3],11% and 6%
same,Population Tubulin-Different-Phenotype (%),Fibroblast; [3],6% and 2%
same,Total Cell Count,Fibroblast; [3],187 and 183
same,Population Apoptotic (%),Fibroblast; [4],80% and 50%
same,Population Fragmented Nuclei (%),Fibroblast; [4],12% and 13%
same,Population Healthy Nuclei (%),Fibroblast; [4],84% and 79%
same,Population Hoechst High Intensity Objects (%),Fibroblast; [4],0%
same,Population Membrane Permeable-Phenotype (%),Fibroblast; [4],1%
same,Population Mitochondria Different-Phenotype (%),Fibroblast; [4],0% and 1%
same,Population Mitotic Cells (%),Fibroblast; [4],20% and 50%
same,Population Normal (%),Fibroblast; [4],100%
same,Population Pyknosed Nuclei (%),Fibroblast; [4],3% and 7%
same,Population Tubulin-Different-Phenotype (%),Fibroblast; [4],9% and 13%
same,Total Cell Count,Fibroblast; [4],140 and 169
same,Population Apoptotic (%),Fibroblast; [5],90% and 54%
same,Population Fragmented Nuclei (%),Fibroblast; [5],18% and 14%
same,Population Healthy Nuclei (%),Fibroblast; [5],75% and 79%
same,Population Hoechst High Intensity Objects (%),Fibroblast; [5],0%
same,Population Membrane Permeable-Phenotype (%),Fibroblast; [5],2%
same,Population Mitochondria Different-Phenotype (%),Fibroblast; [5],0%
same,Population Normal (%),Fibroblast; [5],100%
same,Population Pyknosed Nuclei (%),Fibroblast; [5],5%
same,Population Tubulin-Different-Phenotype (%),Fibroblast; [5],4% and 3%
same,Total Cell Count,Fibroblast; [5],175 and 194
same,Population Apoptotic (%),Fibroblast; [6],25% and 42%
same,Population Fragmented Nuclei (%),Fibroblast; [6],19% and 17%
same,Population Healthy Nuclei (%),Fibroblast; [6],77% and 78%
same,Population Hoechst High Intensity Objects (%),Fibroblast; [6],0%
same,Population Membrane Permeable-Phenotype (%),Fibroblast; [6],0% and 1%
same,Population Mitochondria Different-Phenotype (%),Fibroblast; [6],0%
same,Population Mitotic Cells (%),Fibroblast; [6],75% and 57%
same,Population Normal (%),Fibroblast; [6],100%
same,Population Pyknosed Nuclei (%),Fibroblast; [6],2% and 3%
same,Population Tubulin-Different-Phenotype (%),Fibroblast; [6],10% and 9%
same,Total Cell Count,Fibroblast; [6],163 and 182
same,Population Apoptotic (%),HEK-293T; [1],30% and 41%
same,Population Fragmented Nuclei (%),HEK-293T; [1],5% and 3%
same,Population Healthy Nuclei (%),HEK-293T; [1],85%
same,Population Hoechst High Intensity Objects (%),HEK-293T; [1],6% and 4%
same,Population Membrane Permeable-Phenotype (%),HEK-293T; [1],4% and 2%
same,Population Mitochondria Different-Phenotype (%),HEK-293T; [1],9% and 10%
same,Population Mitotic Cells (%),HEK-293T; [1],69% and 58%
same,Population Normal (%),HEK-293T; [1],93% and 95%
same,Population Pyknosed Nuclei (%),HEK-293T; [1],9% and 10%
same,Population Tubulin-Different-Phenotype (%),HEK-293T; [1],45% and 42%
same,Total Cell Count,HEK-293T; [1],950 and 793
same,Population Apoptotic (%),HEK-293T; [2],36% and 47%
same,Population Fragmented Nuclei (%),HEK-293T; [2],4% and 3%
same,Population Healthy Nuclei (%),HEK-293T; [2],86% and 88%
same,Population Hoechst High Intensity Objects (%),HEK-293T; [2],7% and 5%
same,Population Membrane Permeable-Phenotype (%),HEK-293T; [2],2% and 0%
same,Population Mitochondria Different-Phenotype (%),HEK-293T; [2],12% and 21%
same,Population Mitotic Cells (%),HEK-293T; [2],63% and 52%
same,Population Normal (%),HEK-293T; [2],92% and 94%
same,Population Pyknosed Nuclei (%),HEK-293T; [2],8%
same,Population Tubulin-Different-Phenotype (%),HEK-293T; [2],51% and 55%
same,Total Cell Count,HEK-293T; [2],631 and 499
same,Population Apoptotic (%),HEK-293T; [3],20% and 36%
same,Population Fragmented Nuclei (%),HEK-293T; [3],6% and 5%
same,Population Healthy Nuclei (%),HEK-293T; [3],89%
same,Population Hoechst High Intensity Objects (%),HEK-293T; [3],8% and 9%
same,Population Membrane Permeable-Phenotype (%),HEK-293T; [3],3% and 2%
same,Population Mitochondria Different-Phenotype (%),HEK-293T; [3],3%
same,Population Mitotic Cells (%),HEK-293T; [3],80% and 63%
same,Population Normal (%),HEK-293T; [3],91% and 90%
same,Population Pyknosed Nuclei (%),HEK-293T; [3],4% and 5%
same,Population Tubulin-Different-Phenotype (%),HEK-293T; [3],27% and 29%
same,Total Cell Count,HEK-293T; [3],1693 and 1195
same,Population Apoptotic (%),HEK-293T; [4],29% and 50%
same,Population Fragmented Nuclei (%),HEK-293T; [4],9% and 7%
same,Population Healthy Nuclei (%),HEK-293T; [4],86% and 88%
same,Population Hoechst High Intensity Objects (%),HEK-293T; [4],9% and 6%
same,Population Membrane Permeable-Phenotype (%),HEK-293T; [4],4% and 2%
same,Population Mitochondria Different-Phenotype (%),HEK-293T; [4],3% and 12%
same,Population Mitotic Cells (%),HEK-293T; [4],70% and 50%
same,Population Normal (%),HEK-293T; [4],90% and 93%
same,Population Pyknosed Nuclei (%),HEK-293T; [4],4%
same,Population Tubulin-Different-Phenotype (%),HEK-293T; [4],30% and 40%
same,Total Cell Count,HEK-293T; [4],1020 and 788
same,Population Apoptotic (%),HEK-293T; [5],4% and 10%
same,Population Fragmented Nuclei (%),HEK-293T; [5],20% and 11%
same,Population Healthy Nuclei (%),HEK-293T; [5],78% and 85%
same,Population Hoechst High Intensity Objects (%),HEK-293T; [5],11% and 9%
same,Population Membrane Permeable-Phenotype (%),HEK-293T; [5],6% and 5%
same,Population Mitochondria Different-Phenotype (%),HEK-293T; [5],0%
same,Population Mitotic Cells (%),HEK-293T; [5],95% and 89%
same,Population Normal (%),HEK-293T; [5],88% and 90%
same,Population Pyknosed Nuclei (%),HEK-293T; [5],1% and 2%
same,Population Tubulin-Different-Phenotype (%),HEK-293T; [5],17% and 16%
same,Total Cell Count,HEK-293T; [5],4091 and 2858
same,Population Fragmented Nuclei (%),HEK-293T; [6],23% and 14%
same,Population Healthy Nuclei (%),HEK-293T; [6],75% and 82%
same,Population Hoechst High Intensity Objects (%),HEK-293T; [6],9%
same,Population Membrane Permeable-Phenotype (%),HEK-293T; [6],8% and 5%
same,Population Mitochondria Different-Phenotype (%),HEK-293T; [6],0% and 1%
same,Population Mitotic Cells (%),HEK-293T; [6],96% and 84%
same,Population Normal (%),HEK-293T; [6],90%
same,Population Pyknosed Nuclei (%),HEK-293T; [6],1% and 3%
same,Population Tubulin-Different-Phenotype (%),HEK-293T; [6],15% and 21%
same,Total Cell Count,HEK-293T; [6],2576 and 1623
same,Population Fragmented Nuclei (%),U2OS; [1],14% and 5%
same,Population Healthy Nuclei (%),U2OS; [1],80% and 82%
same,Population Hoechst High Intensity Objects (%),U2OS; [1],0%
same,Population Membrane Permeable-Phenotype (%),U2OS; [1],2% and 1%
same,Population Mitochondria Different-Phenotype (%),U2OS; [1],0%
same,Population Mitotic Cells (%),U2OS; [1],100% and 50%
same,Population Normal (%),U2OS; [1],100%
same,Population Pyknosed Nuclei (%),U2OS; [1],6% and 11%
same,Population Tubulin-Different-Phenotype (%),U2OS; [1],67% and 89%
same,Population Apoptotic (%),U2OS; [2],57% and 30%
same,Population Healthy Nuclei (%),U2OS; [2],33% and 85%
same,Population Hoechst High Intensity Objects (%),U2OS; [2],0%
same,Population Membrane Permeable-Phenotype (%),U2OS; [2],0% and 1%
same,Population Mitochondria Different-Phenotype (%),U2OS; [2],0% and 1%
same,Population Mitotic Cells (%),U2OS; [2],42% and 69%
same,Population Normal (%),U2OS; [2],100%
same,Population Tubulin-Different-Phenotype (%),U2OS; [2],50% and 75%
same,Population Apoptotic (%),U2OS; [3],50% and 61%
same,Population Fragmented Nuclei (%),U2OS; [3],8% and 5%
same,Population Healthy Nuclei (%),U2OS; [3],83% and 82%
same,Population Hoechst High Intensity Objects (%),U2OS; [3],2% and 0%
same,Population Membrane Permeable-Phenotype (%),U2OS; [3],2% and 0%
same,Population Mitochondria Different-Phenotype (%),U2OS; [3],2% and 0%
same,Population Mitotic Cells (%),U2OS; [3],50% and 38%
same,Population Normal (%),U2OS; [3],97% and 100%
same,Population Pyknosed Nuclei (%),U2OS; [3],8% and 11%
same,Population Tubulin-Different-Phenotype (%),U2OS; [3],67% and 91%
same,Population Apoptotic (%),U2OS; [4],50% and 44%
same,Population Healthy Nuclei (%),U2OS; [4],58% and 88%
same,Population Hoechst High Intensity Objects (%),U2OS; [4],0%
same,Population Membrane Permeable-Phenotype (%),U2OS; [4],10% and 0%
same,Population Mitochondria Different-Phenotype (%),U2OS; [4],10% and 0%
same,Population Mitotic Cells (%),U2OS; [4],50% and 55%
same,Population Normal (%),U2OS; [4],100%
same,Population Pyknosed Nuclei (%),U2OS; [4],23% and 8%
same,Population Tubulin-Different-Phenotype (%),U2OS; [4],80% and 83%
same,Population Apoptotic (%),U2OS; [5],37% and 53%
same,Population Fragmented Nuclei (%),U2OS; [5],13% and 3%
same,Population Healthy Nuclei (%),U2OS; [5],78% and 89%
same,Population Hoechst High Intensity Objects (%),U2OS; [5],0%
same,Population Membrane Permeable-Phenotype (%),U2OS; [5],5% and 0%
same,Population Mitochondria Different-Phenotype (%),U2OS; [5],2% and 0%
same,Population Mitotic Cells (%),U2OS; [5],62% and 46%
same,Population Normal (%),U2OS; [5],100% and 99%
same,Population Pyknosed Nuclei (%),U2OS; [5],8% and 7%
same,Population Tubulin-Different-Phenotype (%),U2OS; [5],64% and 99%
same,Population Apoptotic (%),U2OS; [6],44% and 64%
same,Population Healthy Nuclei (%),U2OS; [6],54% and 90%
same,Population Hoechst High Intensity Objects (%),U2OS; [6],0%
same,Population Membrane Permeable-Phenotype (%),U2OS; [6],10% and 0%
same,Population Mitochondria Different-Phenotype (%),U2OS; [6],10% and 0%
same,Population Mitotic Cells (%),U2OS; [6],55% and 35%
same,Population Normal (%),U2OS; [6],100%
same,Population Tubulin-Different-Phenotype (%),U2OS; [6],84% and 93%
